# Measurements from different studies.
# Protocols differ between the studies behind these lines.
# Effect on: cell growth or viability
SMILES,cell line,assay,conditions,measurement,value
C=CC(=O)NC1CCN(c2ncc3ncnc(Nc4ccc(Oc5ccc6c(c5)ncn6C)c(C)c4)c3n2)CC1,NCI-H322,,,EC50,471 nM
Cc1ccc2c(-c3cc4c(CNCc5cccnc5)cnc(C)c4o3)cc(=O)oc2c1C,NCI-H1975,MTT,72 h,IC50,43.9 µM
COc1cccc2c1C(=O)c1c(O)c3c(c(O)c1C2=O)C[C@@](O)(C(=O)CO)C[C@@H]3O[C@H]1C[C@H](N)[C@H](O)[C@H](C)O1,HEK293,MTT,72 h,IC50,0.06 µM
C=CC(=O)N1CCN(c2nc(=O)n(-c3c(C)ccnc3C(C)C)c3nc(-c4c(O)cccc4F)c(F)cc23)[C@@H](C)C1,SW1463,ATP luminescence,,IC50,0.132 µM
CC(C)Oc1ccc(S(=O)(=O)c2ccc(Oc3cc(OCC(N)=O)c(C(=O)C(Cl)Cl)cc3[N+](=O)[O-])cc2)cc1,HEK293,MTT,72 h,IC50,1.22 µM
Cc1ccc2c(-c3cc4c(CN5CCN(Cc6ccccn6)CC5)cnc(C)c4o3)cc(=O)oc2c1,NCI-H1975,MTT,72 h,IC50,32.1 µM
O=C(NO)c1ccc(CNc2nc3cccc(-c4ccc5c(c4)OCO5)n3n2)cc1,NCI-H322M,SRB,,GI50,600 nM
CC1(C)CCC(CN2CCN(c3ccc(C(=O)NS(=O)(=O)c4ccc(NCC5CCOCC5)c([N+](=O)[O-])c4)c(Oc4cnc5[nH]ccc5c4)c3)CC2)=C(c2ccc(Cl)cc2)C1,Rec1,ATP luminescence,48 h,IC50,0.489 µM
Cc1ncc(CN2CCN(Cc3ccccn3)CC2)c2cc(C(=O)c3ccc4c(c3)OCCO4)oc12,NCI-H1975,MTT,72 h,IC50,38.8 µM
NC(=O)c1ccc(Oc2ccc(C(=O)C(Cl)Cl)cc2[N+](=O)[O-])cc1,NCI-H1975,MTT,2.5 µM,inhibition,97.2%
N[C@H]1CC[C@H](N[C@@H]2C[C@H]2c2ccccc2)CC1,HEK293,resazurin,,IC50,120 µM
CC(=O)Nc1ccc(Oc2ccc(C(=O)C(Cl)Cl)cc2[N+](=O)[O-])cc1,NCI-H1975,MTT,2.5 µM,inhibition,88.3%
C#Cc1cccc(Nc2ncnc3cc(OCCOC)c(OCCOC)cc23)c1,NCI-H1975,MTT,72 h,IC50,55 µM
O=C(c1ccc(Oc2ccc(OCc3ccccc3)cc2)c([N+](=O)[O-])c1)C(Cl)Cl,NCI-H1975,MTT,2.5 µM,inhibition,95.2%
C=C(F)C(=O)N1CCN(c2nc(OC[C@@H]3CCCN3C)nc3c2CCN(c2cccc4cccc(Cl)c24)C3)C[C@@H]1CC#N,SW1463,ATP luminescence,,IC50,0.367 µM
